According to ChEMBL document CHEMBL3804757, “Cystoseira usneoides: A Brown Alga Rich in Antioxidant and Anti-inflammatory Meroditerpenoids” (J Nat Prod, 2016):

Assays:
[1] = Antioxidant activity assessed as ABTS free radical scavenging activity after 6 mins by ABTS free radical decolorization assay; type: physicochemical
How it was run: (§1)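 ABTS•+ generated by mixing 7 mM ABTS with 2.45 mM potassium persulfate (1:1) and holding 12–18 h in the dark at room temperature. It was then diluted in EtOH to A734 0.70 ± 0.02. 100 μL ethanolic compound was added to 2 mL of radical solution, and A734 read after 6 min against an EtOH control. % inhibition = [(A0−A1)/A0]×100, done in triplicate; Trolox served as standard.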

[2] = Antiinflammatory activity against human THP1 cells assessed as inhibition of LPS-induced TNFalpha production pretreated for 1 hr before LPS challenge at 10 uM measured after 24 hrs by ELISA; type: functional, THP-1; set-up: scale not given: the % may be the effect or the level left
How it was run: (§2)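 THP-1 cells (RPMI 1640, 10% FBS) differentiated to macrophages with PMA 0.2 μM final for 3 days, washed with cold PBS, then pre-incubated 1 h with compound diluted from DMSO stocks (0.1% DMSO). Stimulated with LPS at 1 μg/mL final. Supernatants taken after 24 h and TNF-α measured by ELISA. Dexamethasone 1 μM as positive control; an unstimulated control was included. Values are mean ± SE of four determinations.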

[3] = Cytotoxicity against human THP1 cells assessed as cell viability at 5 to 10 uM after 48 hrs by SRB assay; type: cell-based; conditions: thp-1, 48 h
[4] = Antioxidant activity assessed as ABTS free radical scavenging activity after 6 mins by ABTS free radical decolorization assay relative to Trolox; type: physicochemical; set-up: concentration or dose not given beside the values; conditions: 0.1 h; how it was run: as §1
[5] = Antiinflammatory activity against human THP1 cells assessed as inhibition of LPS-induced TNFalpha production pretreated for 1 hr before LPS challenge at 5 uM measured after 24 hrs by ELISA; type: functional, THP-1; set-up: scale not given: the % may be the effect or the level left; how it was run: as §2
[6] = Antiinflammatory activity against human THP1 cells assessed as inhibition of LPS-induced TNFalpha production pretreated for 1 hr before LPS challenge at 8 uM measured after 24 hrs by ELISA; type: functional, THP-1; set-up: scale not given: the % may be the effect or the level left; how it was run: as §2

| Structure (SMILES) | EC50 [1] | Activity [2] | Activity [3] | Activity [4] | Activity [5] | Activity [6] |
| --- | --- | --- | --- | --- | --- | --- |
| Cc1c(C)c2c(c(C)c1O)CCC(C)(C(=O)O)O2 (stereo not drawn) [TROLOX] | 12 µM | – | – | – | – | – |
| C/C(=C/C(=O)C/C(C)=C/Cc1cc(O)cc(C)c1O)CCCC(C)(O)C(=O)/C=C/C(C)(C)O (stereo not drawn) | – | 81% | Non-toxic | 81% | – | – |
| COc1c(C)cc(O)cc1C/C=C(\C)CC(=O)/C=C(/C)CC/C=C(\C)CCC(O)C(C)(C)O (stereo not drawn) | – | – | Non-toxic | 62% | 59% | – |
| COc1c(C)cc(O)cc1C/C=C(\C)CC(=O)/C=C(/C)CCC[C@@]1(C)O[C@H](C(C)(C)O)C[C@H]1O | – | – | Non-toxic | 62% | – | 21% |
| COc1c(C)cc(O)cc1C/C=C(\C)CC(=O)/C=C(\C)CC/C=C(\C)CCC(O)C(C)(C)O (stereo not drawn) | – | 21% | Non-toxic | 37% | – | – |
| C/C(=C/C(=O)C/C(C)=C/Cc1cc(O)cc(C)c1O)CCCC(C)C(=O)/C=C/C(C)(C)O (stereo not drawn) | – | 21% | Non-toxic | 77% | – | – |
| C/C(=C\C(=O)C/C(C)=C/Cc1cc(O)cc(C)c1O)CCCC(C)(O)C(=O)/C=C/C(C)(C)O (stereo not drawn) | – | 69% | Non-toxic | 87% | – | – |
| COc1c(C)cc(O)cc1C/C=C(\C)CC(=O)/C=C(/C)CC/C=C(\C)C(O)CC1OC1(C)C (stereo not drawn) | – | – | Non-toxic | 37% | – | 21% |
| C/C(=C\C(=O)C/C(C)=C/Cc1cc(O)cc(C)c1O)CCCC(C)C(=O)/C=C/C(C)(C)O (stereo not drawn) | – | – | Non-toxic | 77% | 53% | – |
| COc1c(C)cc(O)cc1C/C=C(\C)CC(=O)/C=C(\C)C(O)CCC(C)(O)C(=O)/C=C/C(C)(C)O (stereo not drawn) | – | – | Non-toxic | 62% | – | 79% |
| COc1c(C)cc(O)cc1C/C=C(\C)CC(=O)/C=C(/C)CCC[C@@]1(C)O[C@@H](C(C)(C)O)CC1=O | – | – | – | 62% | – | – |
| COc1c(C)cc(O)cc1C/C=C(\C)CC(=O)/C=C(\C)CCC[C@@]1(C)O[C@@H](C(C)(C)O)CC1=O | – | – | – | 37% | – | – |
| COc1c(C)cc(O)cc1C/C=C(\C)CC(=O)/C=C(/C)CCCC(C)C(=O)CC(O)C(C)(C)O (stereo not drawn) | – | – | Non-toxic | 37% | – | 21% |
